Assay results published in ChEMBL document CHEMBL1123113, “"Reverse" and "symmetrical" analogues of actinomycin D: metabolic activation and in vitro and in vivo tumor growth inhibitory activities” (J Med Chem, 1985).

What was measured:
[1] = tested on: CCRF-CEM; assay: Inhibitory dose required for the inhibition of human lymphoblastic leukemia cells(CCRF-CEM); format: functional; settings: read-out: ID50 (the source's name)
[2] = tested on: Mus musculus; assay: Antitumor activity against P388 leukemia cells in terms of percentage increase in life span in mice at an optimal dose of 375 ug/kg administered ip; format: functional
[3] = tested on: Mus musculus; assay: Antitumor activity against B16 melanoma in terms of percentage increase in life span in mice at an optimal dose of 300 ug/kg administered ip; format: functional
[4] = species on record: Mus musculus; assay: Dose providing an increase in the life span of 45% over control in P388 tumor bearing mice; format: functional; settings: read-out: MED
How it was run: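 MED is the ip dose in mg/kg, given on days 1, 5 and 9 starting 1 day after implantation, that gives a 45% increase in life span over control in P388-bearing mice. It was derived from plotted log-dose response data.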

[5] = tested on: Mus musculus; assay: In vivo antitumor activity was determined against P388 leukemia mice as number of mice survived after administration of 375 ug/Kg dose of compound; Value represented as no of survivors/ treated = 4/8; format: functional
[6] = tested on: Mus musculus; assay: Antitumor activity against P388 leukemia cells in terms of median survival time of mice at an optimal dose of 375 ug/kg administered ip; format: functional
[7] = tested on: Mus musculus; assay: Antitumor activity against B16 melanoma in terms of median survival time of mice at an optimal dose of 300 ug/kg administered ip; format: functional
[8] = tested on: Mus musculus; assay: In vivo antitumor activity was determined against B16 melanoma in mice as number of mice survived after administration of 300 ug/Kg dose of compound; Value represented as no of survivors/ treated = 5/9; format: functional
[9] = tested on: Mus musculus; assay: Antitumor activity against P388 leukemia cells in terms of percentage increase in life span in mice at an optimal dose of 450 ug/kg administered ip; format: functional
[10] = species on record: Mus musculus; assay: Antitumor activity against B16 melanoma in terms of percentage increase in life span in mice after 65 days; format: functional
[11] = tested on: Mus musculus; assay: Antitumor activity against P388 leukemia cells in terms of median survival time of mice at an optimal dose of 450 ug/kg administered ip; format: functional
[12] = tested on: Mus musculus; assay: In vivo antitumor activity was determined against B16 melanoma in mice as number of mice survived after administration of 300 ug/Kg dose of compound; Value represented as no of survivors/ treated = 3/9; format: functional
[13] = species on record: Rattus norvegicus; assay: (§1) Compound tested for NADPH oxidation in rat hepatic mycrosomal incubation; format: functional
How it was run: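 Phenobarbital-induced rat liver microsomes (300 µg), 37 °C, no epinephrine; NADPH 0.4 mM added to sample cuvette only. A340 followed; % oxidation = (1 − A340/A'340)×100 vs cuvette not activated by microsomes; % stimulation = (drug rate − basal rate)/basal rate ×100. Drugs in 150 mM KCl-50 mM Tris pH 7.4; triplicate analyses, mean ± standard error.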

[14] = species on record: Rattus norvegicus; assay: (§2) Compound tested for adrenochrome formation in rat hepatic mycrosomal incubation; format: functional
How it was run: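 Superoxide read as adrenochrome from epinephrine (in 0.01 N HCl) with phenobarbital-induced rat liver microsomes (300 µg) at 37 °C; NADPH 0.4 mM added to sample cuvette after 1 min. Rate at 480 nm (ε 4.02 mM-1 cm-1); drug ≤100 µM in 150 mM KCl-50 mM Tris pH 7.4; % stimulation over basal rate; triplicate, mean ± standard error.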

[15] = tested on: Mus musculus; assay: In vivo antitumor activity was determined against P388 leukemia mice as number of mice survived after administration of 450 ug/Kg dose of compound; Value represented as no of survivors/ treated = 3/8; format: functional
[16] = tested on: Mus musculus; assay: Antitumor activity against B16 melanoma in terms of percentage increase in life span in mice at an optimal dose of 900 ug/kg administered ip; format: functional
[17] = tested on: Mus musculus; assay: Antitumor activity against P388 leukemia cells in terms of percentage increase in life span in mice at an optimal dose of 1000 ug/kg administered ip; format: functional
[18] = tested on: Mus musculus; assay: Antitumor activity against B16 melanoma in terms of median survival time of mice at an optimal dose of 900 ug/kg administered ip; format: functional
[19] = tested on: Mus musculus; assay: Antitumor activity against P388 leukemia cells in terms of median survival time of mice at an optimal dose of 1000 ug/kg administered ip; format: functional
[20] = tested on: Mus musculus; assay: In vivo antitumor activity was determined against P388 leukemia mice as number of mice survived after administration of 1000 ug/Kg dose of compound; Value represented as no of survivors/ treated = 2/8; format: functional
[21] = tested on: Mus musculus; assay: In vivo antitumor activity was determined against P388 (adriamycin sensitive tumors) as number of mice survived after administration of 0.3-1.8 mg/kg, ip dose of compound; Value represented as no of survivors/ treated = 4/8; format: functional
[22] = tested on: Mus musculus; assay: In vivo antitumor activity was determined against B16 melanoma mice as number of mice survived after administration of 900 ug/Kg dose of compound; Value represented as no of survivors/ treated = 2/9
[23] = tested on: P388; assay: Inhibition of RNA synthesis was measured as the concentration required to cause 50% reduction (in 1h) in 2-[14C]uridine incorporation into acid precipitable material using P388 cells; format: functional, cell-based; settings: Mus musculus, P388, 1 h
[24] = tested on: P388; assay: Inhibition of DNA synthesis was measured as the concentration required to cause 50% reduction (in 1h) in methyl [3H]thymidine incorporation into acid precipitable material using P388 cells; format: functional, cell-based; settings: Mus musculus
[25] = tested on: Mus musculus; assay: Antitumor activity against P388 leukemia cells in terms of percentage increase in life span in mice at an optimal dose of 600 ug/kg administered ip; format: functional
[26] = tested on: Mus musculus; assay: Antitumor activity against P388 leukemia cells in terms of median survival time of mice at an optimal dose of 600 ug/kg administered ip; format: functional
[27] = tested on: Mus musculus; assay: In vivo antitumor activity was determined against P388 leukemia mice as number of mice survived after administration of 600 ug/Kg dose of compound; Value represented as no of survivors/ treated = 4/8; format: functional
[28] = tested on: Mus musculus; assay: In vivo antitumor activity was determined against B16 melanoma mice as number of mice survived after administration of 300 ug/Kg dose of compound; Value represented as no of survivors/ treated = 4/9; format: functional
[29] = species on record: Rattus norvegicus; assay: as §1; format: functional; remark: listed apart in the source
How it was run: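 Phenobarbital-induced male Sprague-Dawley rat liver microsomes were placed in both cuvettes, without epinephrine. NADPH 0.4 mM was added to the sample side only, and absorbance was read at 340 nm. Percent stimulation = (drug rate − basal)/basal × 100. Values are the average ± standard errors of triplicates.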

[30] = species on record: Rattus norvegicus; assay: as §2; format: functional; remark: listed apart in the source
How it was run: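 Adrenochrome assay for superoxide: epinephrine in 0.01 N HCl plus 300 µg of phenobarbital-induced rat liver microsomes at 37 °C. NADPH 0.4 mM was added to the sample side 1 min later, and the rate was read at 480 nm (ε 4.02 mM−1 cm−1). Drugs were at ≤100 µM, made in 150 mM KCl–50 mM Tris, pH 7.4. Percent stimulation is over basal rate, in triplicate.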

SMILES: Cc1c2oc3c(C)c4oc(-c5ccccc5)nc4c(C(=O)N[C@@H]4C(=O)N[C@H](C(C)C)C(=O)N5CCC[C@H]5C(=O)N(C)CC(=O)N(C)[C@@H](C(C)C)C(=O)O[C@@H]4C)c3nc-2c(C(=O)N[C@@H]2C(=O)N[C@H](C(C)C)C(=O)N3CCC[C@H]3C(=O)N(C)CC(=O)N(C)[C@@H](C(C)C)C(=O)O[C@@H]2C)c(N)c1=O
- IC50 [1]: 0.03 µM
- ILS at 0.375 mg/kg [2]: 382%
- ILS at 0.3 mg/kg [3]: 103%
- minimal effective dose [4]: 0.03 mg/kg
- Survivors [5]: 4
- MST [6]: 52 days
- MST [7]: 59 days
- Survivors [8]: 5

SMILES: Cc1nc2c(C(=O)N[C@@H]3C(=O)N[C@H](C(C)C)C(=O)N4CCC[C@H]4C(=O)N(C)CC(=O)N(C)[C@@H](C(C)C)C(=O)O[C@@H]3C)c3nc4c(C(=O)N[C@@H]5C(=O)N[C@H](C(C)C)C(=O)N6CCC[C@H]6C(=O)N(C)CC(=O)N(C)[C@@H](C(C)C)C(=O)O[C@@H]5C)c(N)c(=O)c(C)c-4oc3c(C)c2o1 [listing 1 of 2 here]
- IC50 [1]: 0.11 µM
- ILS at 0.45 mg/kg [9]: 277%
- ILS [10]: 90%
- MST [11]: 42.5 days
- MST [7]: 55 days
- Survivors [12]: 3
- NADPH oxidation [13]: 21.3 nM min-1 (mg of protein)-1
- adrenochrome formation [14]: 6.04 nM min-1 (mg of protein)-1
- Survivors [15]: 3

SMILES: Cc1c2oc3c(C)c4oc(-c5ccccc5)nc4c(C(=O)N[C@@H]4C(=O)N[C@H](C(C)C)C(=O)N5CCC[C@H]5C(=O)N(C)CC(=O)N(C)[C@@H](C(C)C)C(=O)O[C@@H]4C)c3nc-2c(C(=O)N[C@@H]2C(=O)N[C@H](C(C)C)C(=O)N3CCC[C@H]3C(=O)N(C)CC(=O)N(C)[C@@H](C(C)C)C(=O)O[C@@H]2C)cc1=O
- IC50 [1]: 0.5 µM
- ILS at 0.9 mg/kg [16]: 55%
- ILS (Sur) [17]: 186%
- minimal effective dose [4]: 0.2 mg/kg
- MST [18]: 45 days
- MST [19]: 31.5 days
- Survivors [20]: 2
- Survivors [21]: 4
- Survivors [22]: 2

SMILES: Cc1nc2c(C(=O)N[C@@H]3C(=O)N[C@H](C(C)C)C(=O)N4CCC[C@H]4C(=O)N(C)CC(=O)N(C)[C@@H](C(C)C)C(=O)O[C@@H]3C)c3nc4c(C(=O)N[C@@H]5C(=O)N[C@H](C(C)C)C(=O)N6CCC[C@H]6C(=O)N(C)CC(=O)N(C)[C@@H](C(C)C)C(=O)O[C@@H]5C)c(N)c(=O)c(C)c-4oc3c(C)c2o1 [listing 2 of 2 here]
- IC50 [23]: 0.09 µM
- IC50 [24]: 1.01 µM

SMILES: Cc1c2oc3c(C)c(O)c(N)c(C(=O)N[C@@H]4C(=O)N[C@H](C(C)C)C(=O)N5CCC[C@H]5C(=O)N(C)CC(=O)N(C)[C@@H](C(C)C)C(=O)O[C@@H]4C)c3nc-2c(C(=O)N[C@@H]2C(=O)N[C@H](C(C)C)C(=O)N3CCC[C@H]3C(=O)N(C)CC(=O)N(C)[C@@H](C(C)C)C(=O)O[C@@H]2C)c(N)c1=O
- IC50 [1]: 0.03 µM
- ILS at 0.6 mg/kg [25]: 382%
- ILS at 0.3 mg/kg [3]: 96%
- minimal effective dose [4]: 0.025 mg/kg
- MST [26]: 52 days
- MST [7]: 57 days
- Survivors [27]: 4
- Survivors [28]: 4
- NADPH oxidation [29]: 64.3 nM min-1 (mg of protein)-1
- adrenochrome formation [30]: 19.3 nM min-1 (mg of protein)-1
